Test results from ChEMBL document CHEMBL1770086, “Design and synthesis of benzoxazole containing indole analogs as peroxisome proliferator-activated receptor-γ/δ dual agonists” (Bioorg Med Chem Lett, 2011).
Activity calls are given as the source filed them.

Legend:
Assay type in all cases: functional, cell-based
Settings in all cases: CV-1
[1] = biological target: T1, Peroxisome proliferator-activated receptor alpha (Mus musculus) (UniProt P23204); assay: Agonist activity at mouse PPARalpha expressed in CV1 cells co-expressing tk-PPRE-luciferase vector assessed as transient transactivation at 20 uM after 24 hrs by luciferase reporter gene assay relative to GW0746
T1 sequence (whole entry): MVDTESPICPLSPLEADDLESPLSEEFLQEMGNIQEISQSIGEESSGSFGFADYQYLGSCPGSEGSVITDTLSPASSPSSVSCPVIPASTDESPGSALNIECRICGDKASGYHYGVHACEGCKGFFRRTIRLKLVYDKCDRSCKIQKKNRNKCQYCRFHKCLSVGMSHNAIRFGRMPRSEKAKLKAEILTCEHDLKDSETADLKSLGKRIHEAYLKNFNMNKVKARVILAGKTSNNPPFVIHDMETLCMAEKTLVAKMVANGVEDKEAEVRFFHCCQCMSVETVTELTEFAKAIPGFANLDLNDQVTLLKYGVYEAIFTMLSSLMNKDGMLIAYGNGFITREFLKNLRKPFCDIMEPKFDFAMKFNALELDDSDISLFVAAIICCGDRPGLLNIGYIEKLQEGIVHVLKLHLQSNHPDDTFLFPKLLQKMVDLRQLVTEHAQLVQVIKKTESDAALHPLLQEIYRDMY
Summary of the method: (§1)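 CV-1 cells seeded at 1.5 × 10⁵ cells/well in DMEM with 10% FBS. Transient transfection for 6 h with PPAR expression vector, tk-PPRE-luciferase reporter and β-galactosidase plasmid, then 24 h of compound exposure. Luciferase read in cell lysates. β-gal read as absorbance at 410 nm. Activity expressed as luciferase/β-gal. Not active means below 10% transactivation at 20 µM. At least three separate experiments.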

[2] = biological target: T2, Peroxisome proliferator-activated receptor delta (Mus musculus) (UniProt P35396); assay: Agonist activity at mouse PPARdelta expressed in CV1 cells co-expressing tk-PPRE-luciferase vector assessed as transient transactivation at 20 uM after 24 hrs by luciferase reporter gene transactivation assay relative to GW0742; summary of the method: as §1
T2 sequence (whole entry): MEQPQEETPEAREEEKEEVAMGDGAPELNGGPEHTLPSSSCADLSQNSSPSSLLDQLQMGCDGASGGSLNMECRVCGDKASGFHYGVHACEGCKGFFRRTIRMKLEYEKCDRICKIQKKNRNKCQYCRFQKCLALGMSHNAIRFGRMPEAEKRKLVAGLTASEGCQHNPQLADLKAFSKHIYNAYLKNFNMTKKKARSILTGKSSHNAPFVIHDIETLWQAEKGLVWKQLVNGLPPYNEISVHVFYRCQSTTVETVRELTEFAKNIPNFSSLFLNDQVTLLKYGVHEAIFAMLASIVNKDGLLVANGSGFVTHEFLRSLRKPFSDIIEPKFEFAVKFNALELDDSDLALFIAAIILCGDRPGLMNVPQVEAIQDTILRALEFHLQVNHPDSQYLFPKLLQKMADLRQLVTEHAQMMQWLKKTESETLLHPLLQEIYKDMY

[3] = biological target: T3, Peroxisome proliferator-activated receptor gamma (Mus musculus) (UniProt P37238); assay: Agonist activity at mouse PPARgamma expressed in CV1 cells co-expressing tk-PPRE-luciferase vector assessed as transient transactivation at 20 uM after 24 hrs by luciferase reporter gene transactivation assay relative to rosiglitazone; summary of the method: as §1
T3 sequence (whole entry): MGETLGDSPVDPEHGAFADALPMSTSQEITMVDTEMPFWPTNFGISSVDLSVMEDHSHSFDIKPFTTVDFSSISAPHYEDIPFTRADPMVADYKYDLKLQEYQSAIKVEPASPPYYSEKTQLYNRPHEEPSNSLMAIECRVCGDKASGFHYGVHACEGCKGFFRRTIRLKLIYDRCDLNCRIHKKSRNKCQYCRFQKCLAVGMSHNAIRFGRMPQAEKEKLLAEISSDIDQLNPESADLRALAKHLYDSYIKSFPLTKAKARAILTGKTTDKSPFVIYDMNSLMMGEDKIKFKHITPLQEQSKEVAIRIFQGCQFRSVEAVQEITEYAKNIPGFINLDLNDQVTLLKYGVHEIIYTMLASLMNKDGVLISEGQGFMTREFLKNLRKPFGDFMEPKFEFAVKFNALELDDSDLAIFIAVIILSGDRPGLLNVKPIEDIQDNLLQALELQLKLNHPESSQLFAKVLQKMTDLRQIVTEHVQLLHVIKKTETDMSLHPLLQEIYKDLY

| Activity [1] | Activity [2] | Activity [3] | Compound |
| --- | --- | --- | --- |
| inactive | inactive | 18.3% | CN(CCCOc1ccc2[nH]cc(CC(=O)O)c2c1)c1nc2ccccc2o1 |
| 13.6% | 27.9% | 29.6% | CN(CCOc1ccc2cc(C(=O)O)n(C)c2c1)c1nc2ccccc2s1 |
| 10% | 33.4% | 43.9% | CN(CCOc1ccc2cc(C(=O)O)n(Cc3ccccc3)c2c1)c1nc2ccccc2o1 |
| inactive | inactive | 37.1% | COC(=O)Cc1cn(CC(=O)OC)c2ccc(OCCCN(C)c3nc4ccccc4o3)cc12 |
| inactive | inactive | inactive | COC(=O)Cc1cn(Cc2ccc(F)cc2)c2ccc(OCCCN(C)c3nc4ccccc4o3)cc12 |
| inactive | 14.6% | inactive | CN(CCOc1ccc2cc(C(=O)O)[nH]c2c1)c1nc2ccccc2s1 |
| inactive | inactive | 42.1% | COC(=O)Cc1c[nH]c2ccc(OCCCN(C)c3nc4ccccc4o3)cc12 |
| inactive | 32.9% | 66.7% | CCn1cc(CC(=O)O)c2cc(OCCN(C)c3nc4ccccc4o3)ccc21 |
| inactive | 18.3% | 28.9% | COC(=O)Cc1cn(C(=O)c2ccc(Cl)cc2)c2ccc(OCCCN(C)c3nc4ccccc4o3)cc12 |
| 16.7% | 68.8% | 66.4% | CCn1c(C(=O)O)cc2ccc(OCCN(C)c3nc4ccccc4s3)cc21 |
| inactive | inactive | 23.3% | CCn1c(C(=O)O)cc2ccc(OCCN(C)c3nc4ccccc4o3)cc21 |
| inactive | inactive | inactive | CN(CCOc1ccc2cc(C(=O)O)[nH]c2c1)c1nc2ccccc2o1 |
| 13.3% | inactive | 15.8% | CN(CCCOc1ccc2c(c1)c(CC(=O)O)cn2Cc1ccc(F)cc1)c1nc2ccccc2o1 |
| 28% | inactive | 58.6% | CN(CCOc1ccc2c(c1)c(CC(=O)O)cn2C)c1nc2ccccc2o1 |
| inactive | inactive | inactive | CN(CCCOc1ccc2c(c1)c(CC(=O)O)cn2CC(=O)O)c1nc2ccccc2o1 |
| inactive | inactive | 28.1% | CN(CCOc1ccc2[nH]cc(CC(=O)O)c2c1)c1nc2ccccc2o1 |
| inactive | inactive | inactive | CN(CCOc1ccc2cc(C(=O)O)n(C)c2c1)c1nc2ccccc2o1 |
